Compound activity deposited in PubChem BioAssay by Broad Institute.
Shown are actives, neighbours in structure and some others; about 2.5% of the full set was active somewhere.
AF4-AF9 inh = MLL-AF4/AF9 protein interaction inhibition; AlphaScreen, biotin-AF4 peptide binding to FLAG-AF9; AID 651704; 0.47% of 350,000 active; inhibition, % at 10 µM;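 active means every replicate reaching a set inhibition limit, whatever the replicate mean, cut at about 25% in these data; inconclusive means mean inhibition reaches that limit but some replicates miss it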;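 further: 0% = plate neutral control median and 100% = total signal loss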
Target sequence (P42568 whole entry, looked up): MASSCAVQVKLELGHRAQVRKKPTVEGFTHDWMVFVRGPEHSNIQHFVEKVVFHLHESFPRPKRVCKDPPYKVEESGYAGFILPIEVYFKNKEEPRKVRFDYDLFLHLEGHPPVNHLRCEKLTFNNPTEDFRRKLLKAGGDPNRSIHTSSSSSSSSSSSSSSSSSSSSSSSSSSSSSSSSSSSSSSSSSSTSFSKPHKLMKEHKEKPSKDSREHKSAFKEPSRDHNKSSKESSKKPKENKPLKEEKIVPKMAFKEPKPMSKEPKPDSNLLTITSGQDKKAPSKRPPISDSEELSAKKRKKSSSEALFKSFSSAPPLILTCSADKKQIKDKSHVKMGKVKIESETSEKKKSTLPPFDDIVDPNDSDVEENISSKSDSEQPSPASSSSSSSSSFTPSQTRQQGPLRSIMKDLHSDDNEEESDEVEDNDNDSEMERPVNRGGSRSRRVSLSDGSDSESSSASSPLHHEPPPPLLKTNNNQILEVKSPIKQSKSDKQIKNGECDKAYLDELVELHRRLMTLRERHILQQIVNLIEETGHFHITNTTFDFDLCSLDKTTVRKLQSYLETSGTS
Env fusion inh = HIV envelope-mediated fusion inhibition; HeLa-JRFL Env/CEM21 cell fusion, luciferase; inhibition, % at 12.3 µM; 1.1% of 360,000 active;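 active means mean replicate inhibition score of at least 50 and every replicate individually at or above 50; inconclusive means only one of the two criteria met; inactive means mean below 50 and not all replicates reaching 50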;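 further: 0% = plate neutral controls and 100% = maraviroc near 300 nM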
PAX8 inh HTS = inhibitors of PAX8 transcriptional activity in RMG-I cells. RMG-I TPO-luciferase reporter, SteadyGlo, 24 h. inhibition, % at 12.6 µM. 1.2% of 360,000 active;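 active means mean replicate inhibition at least 60% with every replicate also reaching 60%; inconclusive means only one of the two criteria is met; inactive means mean below 60% and not all replicates reaching 60%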;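 further: luciferase light reporting Pax8 driven TPO promoter activity; plate controls were median of neutral control wells for no effect and mitoxantrone controls for full effect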
FN deposit inh = fibronectin deposition inhibition. AH1F fibroblasts, Alexa488-fibronectin deposition fluorescence, overnight. inhibition, % at 12.6 µM. 0.086% of 350,000 active. AID 743247;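 active means mean inhibition across replicates of 30% or more, regardless of how many single replicates reach that level; inconclusive means mean under 30% yet at least half of replicates reach 30%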;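 further: positive control wells lacked labelled fibronectin entirely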
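Material: AH1F fibroblast monolayer depositing Alexa488-labelled fibronectin into matrix / Amount: 10000 AH1F cells per well / Signal: fluorescence 485/525 nm / Medium: DMEM, 2% serum / Compound: single dose, pinned / Incubation: 1 h cell adhesion before compound, then overnight fibronectin incubation / Reagent: Alexa488-FN, 24 nM final / Read-out: inhibition of fibronectin deposition signal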
N-glyco inh = blocks N-linked glycosylation in D54 reporter cells | D54 ERlucT glycosylation luciferase reporter, 24 h; percent of 100 nM tunicamycin response | reporter increase, % at 12.5 µM | 0.23% of 360,000 active | AID 588692;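 active means mean luciferase reporter signal, scaled so untreated is 0 and the glycosylation-blocking control 100, at or above a set limit in every replicate; inconclusive means mean reaches the limit but not every replicate does; inactive means mean below the limit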;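 further: luciferase carries N-glycosylation sites so blocking glycosylation raises the light; 0% = median of neutral control wells and 100% = median of 100 nM tunicamycin wells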
EWS-Fli block = blocks EWS/Fli oncoprotein-driven transcription; A673 NR0B1-luciferase reporter, viability-normalised; inhibition, % at 12.6 µM; 0.67% of 350,000 active; AID 651661;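 active means mean inhibition of at least 50% after viability correction, with every replicate also passing that limit; inconclusive means mean reaches 50% but only one of two replicates passes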;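 further: firefly luciferase signal divided by Alamar Blue viability fluorescence both relative to DMSO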
* = called active by the depositor; ? = inconclusive; . = no result shown; ! = not active in a repeat; [ ] = remark or other dose.

SMILES	AF4-AF9 inh	Env fusion inh	PAX8 inh HTS	FN deposit inh	N-glyco inh	EWS-Fli block
Cc1cccn2c(=O)c3cc(C(=O)NCCN4CCOCC4)c(=N)n(CCc4ccccc4)c3nc12	.	.	.	.	31*	.
COc1ccccc1Nc1nc(-c2ccccc2)nc2ccccc12	-12	7	-22	-1	-1	8
Nc1ccc(O)cc1C(=O)OCC(=O)c1ccc(C2CCCCC2)cc1	.	84*	4	11	3	.
COC(=O)[C@]1(C)N[C@H](CN(C)C(=O)Nc2ccc(C)cc2)[C@@H]2C(=O)N(Cc3ccccc3)C(=O)[C@@H]21	-3	64*	2	7	2	10
COc1ccc(Cc2c(C)nc(N)nc2Cl)cc1	0	10	-12	-7	2	4
C[C@@H]1CN([C@H](C)CO)C(=O)c2cc(NC(=O)Nc3ccc(C(F)(F)F)cc3)ccc2O[C@@H](C)CCCCO[C@H]1CN(C)C(=O)c1ccccc1	-2	56*[16.7 µM]	102*	.	.	46
Cc1ccc2nc(NC(=O)C3CCN(S(=O)(=O)c4cccs4)CC3)sc2c1	.	80*	.	-5	-11	.
Cc1ccc(S(=O)(=O)CCC(=O)Nc2sccc2C(N)=O)cc1	1	-14	8	-1	-4	0
Cc1ccc(S(=O)(=O)N(C)C[C@@H]2Oc3ccc(NC(=O)Nc4ccc5c(c4)OCO5)cc3CC(=O)N([C@H](C)CO)C[C@@H]2C)cc1	4	-25[16.7 µM]	42	.	.	56*
CN(C)CCCN1C(=O)c2cccc3c([N+](=O)[O-])ccc(c23)C1=O	.	.	16	-1	57*	.
CN1c2ccc(-c3cccc(F)c3)cc2[C@H]2[C@H](CCN2C(=O)C2CCC2)[C@H]1CO	28*	.	.	-25	.	5
CC1(C(=O)NCc2ccco2)Cc2c(-c3cccc(C(F)(F)F)c3)ccnc2O1 (stereo not drawn)	1	9	10	0	20	39
CO[C@H]1CN(C)C(=O)c2cc(NS(=O)(=O)c3ccc(C)cc3)ccc2OC[C@@H](C)N(Cc2nccs2)C[C@@H]1C	3	19[16.7 µM]	12	-3	.	15
COc1cc(NC(=O)c2cc3ccccc3cc2O)c(OC)cc1Cl	-1	33	72*	-3	-13	-10
CCCCn1c(SCC(=O)Nc2ccc3c(c2)OCCO3)nnc1C(CC)N(C)C (stereo not drawn)	1	.	-5	3	-1	4
CCOC(=O)c1ccc(NC(=O)Cn2ncc(Cl)c(Cl)c2=O)cc1	-1	-196	95*	32*	-2	37
c1ccc(-c2nc(-n3ccnc3)nc(-n3ccnc3)n2)cc1	.	-123	.	5	27*	.
COc1ccc2c3c(n(C)c2c1)[C@@H](CO)N(C(=O)c1ccccc1)CC31CCN(C(C)=O)CC1	-1	31[16.7 µM]	.	.	.	3
Cc1ccccc1S(=O)(=O)N1CC(=O)N2[C@H](CO)[C@H](c3ccc(C#CCC(C)C)cc3)[C@H]2C1	-2	.	66*	.	.	-1
C[C@@H]1CN([C@H](C)CO)S(=O)(=O)c2ccc(C#CC3CCCC3)cc2O[C@@H]1CN(C)C(=O)Nc1cc(F)ccc1F	4	-20[16.7 µM]	70*	.	.	44
Cc1ccc(S(=O)(=O)Nc2cccc3c2O[C@@H](CN(C)Cc2ccc(C(=O)O)cc2)[C@@H](C)CN([C@@H](C)CO)C3=O)cc1	-1	12[16.7 µM]	.	.	.	-7
O=C(/C=C/c1cccnc1)c1ccc([N+](=O)[O-])cc1	2	5	2	1	35*	.
CN1CC(=O)Nc2ccccc2C1=O	1	-4	1	-4	0	-7
Cn1c(O)c(N=NC(=O)C2COc3ccccc3O2)c2ccccc21 (stereo not drawn)	-92	-17	22	-2	-1	16
OCC1OC(n2ccc3c(NO)ncnc32)C(O)C1O (stereo not drawn)	-2	91*	.	-1	-17	49
SMILES	AF4-AF9 inh	Env fusion inh	PAX8 inh HTS	FN deposit inh	N-glyco inh	EWS-Fli block
CCCCOP(=O)(c1ccc(N(C)C)cc1)C(O)c1c(Cl)cccc1Cl (stereo not drawn)	3	59*	-8	1	-3	2
CCCCN1CC(COCc2ccccc2)Oc2cccc(Oc3ccc(C(C)C)cc3)c2S1(=O)=O (stereo not drawn)	-4	63*	1	-7	-5	7
C[C@@H]1CN([C@H](C)CO)C(=O)c2cccc(NS(C)(=O)=O)c2O[C@@H]1CN(C)C(=O)Nc1ccc(F)cc1	-2	.	14	-8	.	-9
COc1ccc2c3c([nH]c2c1)[C@@H](CO)N(S(=O)(=O)c1cn(C)cn1)CC31CN(CC2CCOCC2)C1	1	.	.	.	.	17
CCCC#Cc1ccc([C@H]2[C@@H](C#N)N(C(=O)C3CCCCC3)[C@H]2CO)cc1	-1	5[16.7 µM]	79*	-4	.	7
C[C@@H]1CN([C@H](C)CO)C(=O)c2cc(C3=CCCC3)cnc2O[C@@H]1CN(C)Cc1ccccc1C(=O)O	-5	-27[16.7 µM]	-14	2	.	11
CN1c2ccc(-c3ccc(F)cc3)cc2[C@@H]2[C@@H](CCN2C(=O)c2ccc(F)cc2)[C@H]1CO	16	.	.	15	.	-2
C[C@@H]1CN([C@H](C)CO)C(=O)c2cccc(NS(=O)(=O)c3cccs3)c2O[C@@H]1CN(C)Cc1ccc(Oc2ccccc2)cc1	5	.	.	-4	.	6
C[C@@H]1CCCCO[C@@H](CN(C)CC2CCCCC2)[C@H](C)CN([C@@H](C)CO)C(=O)c2cc(N(C)C)ccc2O1	37*	7[16.7 µM]	6	.	.	2
CO[C@H]1CN(C)C(=O)c2ccc(NC(=O)C3CC3)cc2OC[C@H](C)N(Cc2cccnc2)C[C@@H]1C	-2	.	-10	-10	.	-1
Cc1ccc([N+](=O)[O-])cc1NC(=O)CN(C(=O)c1ccccc1Cl)C1CCCCC1	7	16	-2	32*	-3	-6
COCCn1c(=N)c(C(=O)NCCc2ccccc2)cc2c(=O)n3cccc(C)c3nc21	.	.	.	.	0	.
